According to ChEMBL document CHEMBL1154945, “Decahydroisoquinoline derivatives as novel non-peptidic, potent and subtype-selective somatostatin sst(3) receptor antagonists” (Bioorg Med Chem Lett, 2010):

What was measured:
[1] = molecular target: T1, Somatostatin receptor type 3 (Homo sapiens, UniProt P32745); test: Binding affinity to human SST3 receptor
[2] = molecular target: Somatostatin receptor type 1 (Homo sapiens, UniProt P30872); test: Binding affinity to human SST1 receptor
[3] = molecular target: Somatostatin receptor type 1 (Rattus norvegicus, UniProt P28646); test: Displacement of [125I]SRIF-14 from rat cortex membrane SST1 receptor
[4] = molecular target: Somatostatin receptor type 2 (Rattus norvegicus, UniProt P30680); test: Displacement of [125I]SRIF-14 from rat cortex membrane SST2 receptor
[5] = molecular target: Somatostatin receptor type 2 (Homo sapiens, UniProt P30874); test: Binding affinity to human SST2 receptor
[6] = molecular target: Somatostatin receptor type 4 (Homo sapiens, UniProt P31391); test: Binding affinity to human SST4 receptor
[7] = molecular target: Somatostatin receptor type 5 (Homo sapiens, UniProt P35346); test: Binding affinity to human SST5 receptor
[8] = species: Homo sapiens; test: Selectivity for human SST3 over human SST2
[9] = species: Homo sapiens; test: Selectivity for human SST3 over human SST5
[10] = species: Homo sapiens; test: Selectivity for human SST3 over human SST4
[11] = species: Homo sapiens; test: Selectivity for human SST3 over human SST1
[12] = molecular target: T1, Somatostatin receptor type 3; test: Antagonist activity at human recombinant SST3 receptor expressed in CHO cells assessed as inhibition of SRIF14-induced cAMP accumulation; type: functional, cell-based
Procedure, shortened: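 cAMP-based functional assay with human recombinant sst3 receptors expressed in CHO cells; test agent's antagonism of SRIF-14 response measured, pKB derived; n = 6.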

Chain of Somatostatin receptor type 4 (P31391 whole entry): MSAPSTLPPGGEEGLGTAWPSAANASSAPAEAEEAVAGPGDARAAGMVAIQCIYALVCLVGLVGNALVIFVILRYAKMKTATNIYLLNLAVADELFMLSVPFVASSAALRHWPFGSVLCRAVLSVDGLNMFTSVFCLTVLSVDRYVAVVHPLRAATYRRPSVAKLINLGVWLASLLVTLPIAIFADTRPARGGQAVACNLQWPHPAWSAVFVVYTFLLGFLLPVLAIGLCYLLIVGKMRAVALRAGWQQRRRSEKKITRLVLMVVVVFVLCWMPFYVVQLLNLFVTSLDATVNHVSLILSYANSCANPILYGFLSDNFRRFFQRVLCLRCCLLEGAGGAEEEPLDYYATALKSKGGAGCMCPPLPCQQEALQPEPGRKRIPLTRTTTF
T1 sequence (P32745 whole entry): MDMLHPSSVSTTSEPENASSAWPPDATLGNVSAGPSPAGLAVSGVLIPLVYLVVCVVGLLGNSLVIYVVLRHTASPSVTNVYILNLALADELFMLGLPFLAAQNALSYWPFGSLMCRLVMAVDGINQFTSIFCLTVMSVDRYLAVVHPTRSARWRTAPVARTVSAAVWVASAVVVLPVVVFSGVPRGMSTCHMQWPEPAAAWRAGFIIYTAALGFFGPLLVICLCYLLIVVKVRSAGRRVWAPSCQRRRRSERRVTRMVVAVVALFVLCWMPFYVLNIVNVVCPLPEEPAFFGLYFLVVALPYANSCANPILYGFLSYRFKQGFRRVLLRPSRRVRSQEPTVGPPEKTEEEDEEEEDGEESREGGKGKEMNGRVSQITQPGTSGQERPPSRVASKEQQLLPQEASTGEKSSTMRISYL
Chain of Somatostatin receptor type 1 (Homo sapiens, UniProt P30872) (P30872 whole entry): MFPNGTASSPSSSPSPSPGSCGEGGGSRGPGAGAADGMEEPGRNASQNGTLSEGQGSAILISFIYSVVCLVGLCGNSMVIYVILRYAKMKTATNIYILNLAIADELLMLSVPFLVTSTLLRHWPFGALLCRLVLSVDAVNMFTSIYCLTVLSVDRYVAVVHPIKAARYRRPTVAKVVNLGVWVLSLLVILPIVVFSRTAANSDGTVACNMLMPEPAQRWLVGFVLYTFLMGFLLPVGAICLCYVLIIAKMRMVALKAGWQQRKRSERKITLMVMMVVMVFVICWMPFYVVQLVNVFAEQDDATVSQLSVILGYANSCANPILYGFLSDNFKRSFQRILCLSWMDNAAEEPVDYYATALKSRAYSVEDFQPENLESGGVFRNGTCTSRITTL
Chain of Somatostatin receptor type 2 (Rattus norvegicus, UniProt P30680) (P30680 whole entry): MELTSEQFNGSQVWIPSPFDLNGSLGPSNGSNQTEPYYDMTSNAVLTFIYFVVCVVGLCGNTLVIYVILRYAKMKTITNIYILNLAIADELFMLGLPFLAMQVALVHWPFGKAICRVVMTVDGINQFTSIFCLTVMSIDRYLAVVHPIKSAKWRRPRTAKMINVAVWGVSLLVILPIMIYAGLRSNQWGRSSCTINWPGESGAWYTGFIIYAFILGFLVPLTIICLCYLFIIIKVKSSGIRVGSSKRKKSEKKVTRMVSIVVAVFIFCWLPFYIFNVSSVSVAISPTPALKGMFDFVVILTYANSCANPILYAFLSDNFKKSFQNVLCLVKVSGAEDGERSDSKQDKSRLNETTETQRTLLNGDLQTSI
Chain of Somatostatin receptor type 1 (Rattus norvegicus, UniProt P28646) (P28646 whole entry): as the sequence (P30872 whole entry) above, with S8P, S11T, P16S, S20G, G25V, G26C, A32S, A45S, T385A, T389S counted along it
Chain of Somatostatin receptor type 2 (Homo sapiens, UniProt P30874) (P30874 whole entry): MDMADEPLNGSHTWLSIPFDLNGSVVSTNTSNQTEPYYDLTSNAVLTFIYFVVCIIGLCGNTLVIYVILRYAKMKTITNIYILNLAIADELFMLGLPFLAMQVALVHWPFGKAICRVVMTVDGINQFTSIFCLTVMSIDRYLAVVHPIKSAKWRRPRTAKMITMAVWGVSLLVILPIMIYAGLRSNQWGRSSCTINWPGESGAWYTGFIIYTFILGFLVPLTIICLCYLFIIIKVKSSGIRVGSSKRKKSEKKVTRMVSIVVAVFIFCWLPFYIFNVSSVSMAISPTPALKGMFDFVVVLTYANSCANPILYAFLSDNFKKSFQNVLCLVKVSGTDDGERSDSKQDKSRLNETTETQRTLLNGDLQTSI
Chain of Somatostatin receptor type 5 (P35346 whole entry): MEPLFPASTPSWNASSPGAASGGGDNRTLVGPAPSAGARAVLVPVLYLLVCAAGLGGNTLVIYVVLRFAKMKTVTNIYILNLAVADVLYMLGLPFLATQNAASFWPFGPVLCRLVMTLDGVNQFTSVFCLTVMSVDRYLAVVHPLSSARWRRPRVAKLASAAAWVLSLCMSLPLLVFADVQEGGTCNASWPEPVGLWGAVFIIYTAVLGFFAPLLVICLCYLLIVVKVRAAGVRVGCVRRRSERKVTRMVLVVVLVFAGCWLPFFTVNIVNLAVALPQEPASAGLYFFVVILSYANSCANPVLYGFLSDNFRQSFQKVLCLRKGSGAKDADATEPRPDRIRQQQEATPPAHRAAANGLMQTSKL

| Kd [1] [nM] | Kd [2] [nM] | SMILES | also measured |
| --- | --- | --- | --- |
| 1.35 | 398 | COC(=O)c1cc(CC(C)CN2C[C@@H]3CCCC[C@@H]3[C@H](C(=O)N3CCN(c4ccc([N+](=O)[O-])cc4)CC3)C2)cc(C(=O)OC)c1 (mixture of isomers) |  |
| 1350 |  | CC(Cc1ccc2c(c1)OCO2)CN1CC2CCCCC2C(C(=O)N2CCN(c3cccc4nccnc34)CC2)C1 (centres undefined) |  |
| 2690 |  | CC(Cc1ccc2c(c1)OCO2)CN1CC2CCCCC2C(C(=O)N2CCN(c3cccc4nncn34)CC2)C1 (centres undefined) |  |
| 3.39 | 1380 | Cc1nc2cc(C[C@H](C)CN3C[C@@H]4CCCC[C@@H]4[C@H](C(=O)N4CCN(c5ccc(F)c(F)c5)CC4)C3)ccc2o1 | Kd [3]: 457 nM; Kd [4]: 229 nM; Kd [5]: 5500 nM; Kd [6]: 417 nM; Kd [7]: 1100 nM; Ratio [8]: > 150; Ratio [9]: > 150; Ratio [10]: 120 |
| 1050 | 7.59 | CN(CCC(=O)N1CCN(c2ccc([N+](=O)[O-])cc2)CC1)CCC1c2ccccc2-c2ccccc21 |  |
| 2.88 | 1000 | COC(=O)c1cc(CC(C)CN2CC3CCCCC3C(C(=O)N3CCN(c4ccc([N+](=O)[O-])cc4)CC3)C2)cc(C(=O)OC)c1 (racemic) |  |
| 107 | 39.8 | Cc1cn2cc(C[C@H](C)CN3C[C@@H]4CCCC[C@@H]4[C@H](C(=O)N4CCN(c5ccc(F)c(F)c5)CC4)C3)ccc2n1 | Ratio [11]: 0.4 |
| 191 |  | CC(Cc1ccc2c(c1)OCO2)CN1CC2CCCCC2C(C(=O)N2CCN(c3cccc4nsnc34)CC2)C1 (centres undefined) |  |
| 117 | 120 | O=C(C1CCCN(CCC2c3ccccc3-c3ccccc32)C1)N1CCN(c2ccc([N+](=O)[O-])cc2)CC1 (racemic) |  |
| 155 | 537 | CC(Cc1ccc2c(c1)OCO2)CN1C[C@@H](C(=O)N2CCN(c3ccc([N+](=O)[O-])cc3)CC2)C[C@@H]2CCCC[C@H]21 (mixture of isomers) |  |
| 3630 | 724 | COc1ccc(C[C@@H](C)CN2C[C@H]3CCCC[C@H]3[C@@H](C(=O)N3CCN(c4ccc(F)c(F)c4)CC3)C2)cn1 | Kd [3]: 813 nM; Kd [4]: 20900 nM; Kd [5]: 38000 nM; Kd [6]: 6170 nM; Kd [7]: 91200 nM; pKb [12]: 5.1 |
| 8.51 | 912 | C[C@@H](Cc1ccc2c(c1)OCO2)CN1C[C@@H]2CCCC[C@@H]2[C@H](C(=O)N2CCN(c3ccc(F)c(F)c3)CC2)C1 |  |
| 28.8 | 1910 | CCNc1ccc(C[C@H](C)CN2C[C@@H]3CCCC[C@@H]3[C@H](C(=O)N3CCN(c4ccc(F)c(F)c4)CC3)C2)cn1 |  |
| 57.5 |  | CC(Cc1ccc2c(c1)OCO2)CN1CC2CCCCC2C(C(=O)N2CCN(c3ccc(F)cc3)CC2)C1 (centres undefined) |  |
| 1120 | 6170 | CC(Cc1ccc2c(c1)OCO2)CN1C[C@H]2CCCC[C@H]2[C@H](C(=O)N2CCN(c3ccc([N+](=O)[O-])cc3)CC2)C1 (mixture of isomers) |  |
| 162 | 490 | CC(Cc1ccc2c(c1)OCO2)CN1C[C@H](C(=O)N2CCN(c3ccc([N+](=O)[O-])cc3)CC2)C[C@@H]2CCCC[C@@H]21 (mixture of isomers) |  |
| 7.76 | 1550 | C[C@@H](Cc1ccc2nsnc2c1)CN1C[C@@H]2CCCC[C@@H]2[C@H](C(=O)N2CCN(c3ccc(F)c(F)c3)CC2)C1 | Kd [3]: 1170 nM; Kd [4]: 151 nM; Kd [5]: 3550 nM; Kd [6]: 1020 nM; Kd [7]: 1660 nM; Ratio [8]: > 150; Ratio [9]: > 150; Ratio [10]: 130 |
| 19.5 |  | CC(Cc1ccc2c(c1)OCO2)CN1CC2CCCCC2C(C(=O)N2CCN(c3ccc4nonc4n3)CC2)C1 (centres undefined) |  |
| 1260 |  | CC(Cc1ccc2c(c1)OCO2)CN1CC2CCCCC2C(C(=O)N2CCN(c3cccc4nccn34)CC2)C1 (centres undefined) |  |
| 2.24 | 437 | COC(=O)c1cc(C[C@@H](C)CN2C[C@@H]3CCCC[C@@H]3[C@H](C(=O)N3CCN(c4ccc([N+](=O)[O-])cc4)CC3)C2)cc(C(=O)OC)c1 |  |
| 91.2 |  | CC(Cc1ccc2c(c1)OCO2)CN1CC2CCCCC2C(C(=O)N2CCN(c3ccc(Cl)cn3)CC2)C1 (centres undefined) |  |
| 85.1 | 102 | CC(Cc1ccc2c(c1)OCO2)CN1CCCC(C(=O)N2CCN(c3ccc([N+](=O)[O-])cc3)CC2)C1 (racemic) |  |
| 240 |  | CC(Cc1ccc2c(c1)OCO2)CN1CC2CCCCC2C(C(=O)N2CCN(c3ccc4nccn4n3)CC2)C1 (centres undefined) |  |

| Kd [1] [nM] | Kd [2] [nM] | SMILES | also measured |
| --- | --- | --- | --- |
| 107 | 2340 | COC(=O)c1cc(CC(C)CN2C[C@H]3CCCC[C@H]3[C@@H](C(=O)N3CCN(c4ccc([N+](=O)[O-])cc4)CC3)C2)cc(C(=O)OC)c1 (mixture of isomers) |  |
| 1230 | 2450 | CC(Cc1ccc2c(c1)OCO2)CN1C[C@@H](C(=O)N2CCN(c3ccc([N+](=O)[O-])cc3)CC2)C[C@@H]2CCCC[C@@H]21 (mixture of isomers) |  |
| 107 |  | CC(Cc1ccc2c(c1)OCO2)CN1CC2CCCCC2C(C(=O)N2CCN(c3ccc4nccnc4n3)CC2)C1 (centres undefined) |  |
| 2400 |  | CC(Cc1ccc2c(c1)OCO2)CN1CC2CCCCC2C(C(=O)N2CCN(c3cccc(=O)n3C)CC2)C1 (centres undefined) |  |
| 1.23 | 933 | COC(=O)c1cc(C[C@H](C)CN2C[C@@H]3CCCC[C@@H]3[C@H](C(=O)N3CCN(c4ccc([N+](=O)[O-])cc4)CC3)C2)cc(C(=O)OC)c1 | Ratio [11]: 760 |
| 741 |  | CC(Cc1ccc2c(c1)OCO2)CN1CC2CCCCC2C(C(=O)N2CCN(c3cccc(C(F)(F)F)n3)CC2)C1 (centres undefined) |  |
| 91.2 |  | CC(Cc1ccc2c(c1)OCO2)CN1CC2CCCCC2C(C(=O)N2CCN(c3cccc4nonc34)CC2)C1 (centres undefined) |  |
| 331 |  | CC(Cc1ccc2c(c1)OCO2)CN1CC2CCCCC2C(C(=O)N2CCN(c3ccccn3)CC2)C1 (centres undefined) |  |
| 20 |  | CC(Cc1ccc2c(c1)OCO2)CN1CC2CCCCC2C(C(=O)N2CCN(c3ccc4nonc4c3)CC2)C1 (centres undefined) |  |
| 11 | 1620 | C[C@@H](Cc1ccc2ocnc2c1)CN1C[C@@H]2CCCC[C@@H]2[C@H](C(=O)N2CCN(c3ccc(F)c(F)c3)CC2)C1 |  |
| 1580 |  | CC(Cc1ccc2c(c1)OCO2)CN1CC2CCCCC2C(C(=O)N2CCN(c3cc4nccnc4cn3)CC2)C1 (centres undefined) |  |
| 20.9 |  | CC(Cc1ccc2c(c1)OCO2)CN1CC2CCCCC2C(C(=O)N2CCN(c3ccc(F)c(F)c3)CC2)C1 (centres undefined) |  |
| 34.7 | 9120 | C[C@@H](Cc1ccc2ncnn2c1)CN1C[C@@H]2CCCC[C@@H]2[C@H](C(=O)N2CCN(c3ccc(F)c(F)c3)CC2)C1 |  |
| 14.1 | 2340 | CCOc1ccc(C[C@H](C)CN2C[C@@H]3CCCC[C@@H]3[C@H](C(=O)N3CCN(c4ccc(F)c(F)c4)CC3)C2)cn1 |  |
| 407 |  | CC(Cc1ccc2c(c1)OCO2)CN1CC2CCCCC2C(C(=O)N2CCN(c3cccc(Cl)n3)CC2)C1 (centres undefined) |  |
| 11 | 912 | CC(Cc1ccc2c(c1)OCO2)CN1C[C@H]2CCCC[C@H]2[C@@H](C(=O)N2CCN(c3ccc([N+](=O)[O-])cc3)CC2)C1 (mixture of isomers) | Ratio [11]: 100 |
| 302 | 77.6 | O=C(CCN(CCC1c2ccccc2-c2ccccc21)CC1CC1)N1CCN(c2ccc([N+](=O)[O-])cc2)CC1 |  |
| 10.7 | 2630 | C[C@@H](Cc1ccc2nccnc2c1)CN1C[C@@H]2CCCC[C@@H]2[C@H](C(=O)N2CCN(c3ccc(F)c(F)c3)CC2)C1 |  |
|  |  | Cc1nc2ccc(C[C@H](C)CN3C[C@@H]4CCCC[C@@H]4[C@H](C(=O)N4CCN(c5ccc(F)c(F)c5)CC4)C3)cn2n1 | Ratio [11]: 620 |
| 200 |  | CC(Cc1ccc2c(c1)OCO2)CN1CC2CCCCC2C(C(=O)N2CCN(c3cccc(F)c3)CC2)C1 (centres undefined) |  |
| 79.4 |  | CC(Cc1ccc2c(c1)OCO2)CN1CC2CCCCC2C(C(=O)N2CCN(c3ccc(C#N)cn3)CC2)C1 (centres undefined) |  |
| 95.5 |  | CC(Cc1ccc2c(c1)OCO2)CN1CC2CCCCC2C(C(=O)N2CCN(c3ccc4nsnc4n3)CC2)C1 (centres undefined) |  |
